Reference: ChEMBL document CHEMBL1139778, “Synthesis and biological evaluation of cinnamyl compounds as potent antitumor agents” (Bioorg Med Chem Lett, 2007)
Activity calls are given as the source filed them. The rule behind the calls is not given here.

How the values were obtained:
A549 = assay: Growth inhibition of human A549 cells after 24 hrs by ELISA; format: functional; conditions: A549, 24 h
NCI-H23 = assay: Growth inhibition of human NCI-H23 cells after 24 hrs by ELISA; format: functional; conditions: NCI-H23, 24 h
HCT-116 [1] = assay: Growth inhibition of human HCT116 cells after 24 hrs by ELISA; format: functional; conditions: HCT-116, 24 h
[2] = Growth inhibition of human […] cells after 24 hrs by ELISA; format: functional
SK-OV-3 = assay: Growth inhibition of human SKOV3 cells after 24 hrs by ELISA; format: functional; conditions: SK-OV-3, 24 h
SW-620 [3] = assay: Cell cycle arrest in human SW620 cells assessed as accumulation at G0/G1 phase at 40 uM after 24 hrs by flow cytometry; format: functional
In short: (§1)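 After treatment, cells harvested at 24 h, trypsinized, washed with PBS, fixed overnight in ice-cold 70% EtOH, then treated with RNase A 100 µg/mL at 37 °C for 30 min. Stained with propidium iodide (final 50 µg/mL). DNA content of 20,000 fixed cells read by flow cytometry (FACScalibur); phase distribution from cell cycle modelling.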

HCT-116 [4] = assay: Cell cycle arrest in human HCT116 cells assessed as accumulation at G2/M phase at 30 uM after 24 hrs by flow cytometry; format: functional; in short: as §1
SW-620 [5] = assay: Antitumor activity against human SW620 cells in nude mouse assessed as tumor volume on day 9 at 50 mg/kg, […]; format: functional; conditions: route intraperitoneal
HCT-116 [6] = assay: Induction of PARP cleavage in human HCT116 cells at 20 uM after 24 hrs; format: functional, cell-based
In short: (§2)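 HCT116 cells treated for 24 h, lysed in RIPA buffer; 40 µg lysate resolved by 15% SDS–PAGE, blotted to PVDF, blocked in 5% milk/TBS-T. Primary antibodies 2 h at room temperature, HRP goat anti-rabbit secondary, chemiluminescent detection on X-ray film for PARP and caspase-3 cleavage.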

SW-620 [7] = assay: Cell cycle arrest in human SW620 cells assessed as accumulation at G2/M phase at 40 uM after 24 hrs by flow cytometry; format: functional; in short: as §1
HCT-116 [8] = assay: Induction of caspase 3 cleavage in human HCT116 cells at 20 uM after 24 hrs; format: functional, cell-based; in short: as §2
HCT-116 [9] = assay: Cell cycle arrest in human HCT116 cells assessed as accumulation at G0/G1 phase at 20 uM after 24 hrs by flow cytometry; format: functional; in short: as §1
[10] = test system: SW620 (human colon adenocarcinoma); assay: Induction of apoptosis in human SW620 cells at 30 uM after 24 hrs
HCT-116 [11] = assay: Cell cycle arrest in human HCT116 cells assessed as accumulation at subG1 phase at 20 uM after 24 hrs by flow cytometry; format: functional; in short: as §1
HCT-116 [12] = assay: Cell cycle arrest in human HCT116 cells assessed as accumulation at subG1 phase at 30 uM after 24 hrs by flow cytometry; format: functional; in short: as §1
HCT-116 [13] = assay: Cell cycle arrest in human HCT116 cells assessed as accumulation at G2/M phase at 20 uM after 24 hrs by flow cytometry; format: functional; in short: as §1
SW-620 [14] = assay: Cell cycle arrest in human SW620 cells assessed as accumulation at S phase at 40 uM after 24 hrs by flow cytometry; format: functional; in short: as §1
SW-620 [15] = assay: Cell cycle arrest in human SW620 cells assessed as accumulation at subG1 phase at 40 uM after 24 hrs by flow cytometry; format: functional; in short: as §1
SW-620 [16] = assay: Antitumor activity against human SW620 cells in nude mouse assessed as tumor volume on day 5 at 50 mg/kg, […]; format: functional; conditions: route intraperitoneal
SW-620 [17] = assay: Cell cycle arrest in human SW620 cells assessed as accumulation at S phase at 30 uM after 24 hrs by flow cytometry; format: functional; in short: as §1
SW-620 [18] = assay: Cell cycle arrest in human SW620 cells assessed as accumulation at G2/M phase at 30 uM after 24 hrs by flow cytometry; format: functional; in short: as §1
HCT-116 [19] = assay: Cell cycle arrest in human HCT116 cells assessed as accumulation at G0/G1 phase at 30 uM after 24 hrs by flow cytometry; format: functional; in short: as §1
SW-620 [20] = assay: Cell cycle arrest in human SW620 cells assessed as accumulation at G0/G1 phase at 30 uM after 24 hrs by flow cytometry; format: functional; in short: as §1
SW-620 [21] = assay: Cell cycle arrest in human SW620 cells assessed as accumulation at S phase at 20 uM after 24 hrs by flow cytometry; format: functional; in short: as §1
SW-620 [22] = assay: Antitumor activity against human SW620 cells in nude mouse assessed as tumor volume on day 12 at 50 mg/kg, […]; format: functional; conditions: route intraperitoneal
SW-620 [23] = assay: Cell cycle arrest in human SW620 cells assessed as accumulation at G0/G1 phase at 20 uM after 24 hrs by flow cytometry; format: functional; in short: as §1
HCT-116 [24] = assay: Cell cycle arrest in human HCT116 cells assessed as accumulation at G2/M phase at 40 uM after 24 hrs by flow cytometry; format: functional; in short: as §1
HCT-116 [25] = assay: Cell cycle arrest in human HCT116 cells assessed as accumulation at G0/G1 phase at 40 uM after 24 hrs by flow cytometry; format: functional; in short: as §1
SW-620 [26] = assay: Antitumor activity against human SW620 cells in nude mouse assessed as tumor volume on day 7 at 50 mg/kg, […]; format: functional; conditions: route intraperitoneal
HCT-116 [27] = assay: Cell cycle arrest in human HCT116 cells assessed as accumulation at S phase at 20 uM after 24 hrs by flow cytometry; format: functional; in short: as §1
SW-620 [28] = assay: Cell cycle arrest in human SW620 cells assessed as accumulation at subG1 phase at 30 uM after 24 hrs by flow cytometry; format: functional; in short: as §1
HCT-116 [29] = assay: Cell cycle arrest in human HCT116 cells assessed as accumulation at S phase at 40 uM after 24 hrs by flow cytometry; format: functional; in short: as §1
SW-620 [30] = assay: Cell cycle arrest in human SW620 cells assessed as accumulation at subG1 phase at 20 uM after 24 hrs by flow cytometry; format: functional; in short: as §1
HCT-116 [31] = assay: Cell cycle arrest in human HCT116 cells assessed as accumulation at S phase at 30 uM after 24 hrs by flow cytometry; format: functional; in short: as §1
SW-620 [32] = assay: Cell cycle arrest in human SW620 cells assessed as accumulation at G2/M phase at 20 uM after 24 hrs by flow cytometry; format: functional; in short: as §1
HCT-116 [33] = assay: Cell cycle arrest in human HCT116 cells assessed as accumulation at subG1 phase at 40 uM after 24 hrs by flow cytometry; format: functional; in short: as §1
SW-620 [34] = assay: Antitumor activity against human SW620 cells in nude mouse assessed as tumor volume on day 14 at 50 mg/kg, ip for 20 days; format: organism-based; design: dose 50 mg/kg, route intraperitoneal; conditions: in vivo
In short: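 SW620 human colon adenocarcinoma cells (3 × 10⁷ cells/mL) implanted subcutaneously in right flank of nude mice on day 0. Compound in 0.5% Tween 80 given ip at 50 mg/kg per day; vehicle control and doxifluridine 50 mg/kg reference; 8 mice per group. Tumor volume estimated as length × width × height/2; mice sacrificed on day 14.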

Structure (SMILES): CC(=O)ONC(=O)/C=C/c1ccccc1OC(=O)c1ccccc1
- GI50 (A549): 30.2 µM
- GI50 (NCI-H23): 26.3 µM
- GI50 (HCT-116 [1]): 21.3 µM
- GI50 [2]: 18.6 µM
- GI50 (SK-OV-3): 16.8 µM

Structure (SMILES): O=C(/C=C/c1ccccc1O)NO
- GI50 (A549): 55.2 µM
- GI50 (NCI-H23): 27.8 µM
- GI50 (HCT-116 [1]): 16.8 µM
- GI50 [2]: 49.8 µM
- GI50 (SK-OV-3): 50.4 µM

Structure (SMILES): CO/N=C/C=C/c1ccccc1OC(=O)c1ccccc1
- GI50 (A549): > 100 µM
- GI50 (NCI-H23): > 100 µM
- GI50 (HCT-116 [1]): > 100 µM
- GI50 [2]: > 100 µM
- GI50 (SK-OV-3): > 100 µM

Structure (SMILES): COc1ccccc1/C=C/C(=O)NO
- GI50 (A549): 53.5 µM
- GI50 (NCI-H23): 26.9 µM
- GI50 (HCT-116 [1]): 15.3 µM
- GI50 [2]: 16.8 µM
- GI50 (SK-OV-3): 48.8 µM

Structure (SMILES): O=C(Cl)/C=C/c1ccccc1OC(=O)c1ccccc1
- GI50 (A549): > 100 µM
- GI50 (NCI-H23): > 100 µM
- GI50 (HCT-116 [1]): > 100 µM
- GI50 [2]: > 100 µM
- GI50 (SK-OV-3): > 100 µM

Structure (SMILES): O=C(/C=C/c1ccccc1OC(=O)c1ccccc1)NOC(=O)N1CCOCC1
- Activity (SW-620 [3]): 33.34%
- Activity (HCT-116 [4]): 38.22%
- Activity (SW-620 [5]): 17.3 mm3
- Activity (HCT-116 [6]): Active
- Activity (SW-620 [7]): 40.14%
- GI50 (A549): 25.2 µM
- Activity (HCT-116 [8]): Active
- Activity (HCT-116 [9]): 42.72%
- Activity [10]: Active
- Activity (HCT-116 [11]): 32.36%
- Activity (HCT-116 [12]): 39.14%
- GI50 (NCI-H23): 12.9 µM
- Activity (HCT-116 [13]): 35.23%
- Activity (SW-620 [14]): 26.52%
- GI50 (HCT-116 [1]): 12.5 µM
- Activity (SW-620 [15]): 12.7%
- Activity (SW-620 [16]): 1.4 mm3
- Activity (SW-620 [17]): 26.12%
- Activity (SW-620 [18]): 26.41%
- Activity (HCT-116 [19]): 41.4%
- Activity (SW-620 [20]): 46.46%
- Activity (SW-620 [21]): 27.79%
- Activity (SW-620 [22]): 45 mm3
- Activity (SW-620 [23]): 48.88%
- Activity (HCT-116 [24]): 42.06%
- Activity (HCT-116 [25]): 31.06%
- Activity (SW-620 [26]): 4.3 mm3
- Activity (HCT-116 [27]): 22.05%
- Activity (SW-620 [28]): 3.5%
- Activity (HCT-116 [29]): 26.88%
- Activity (SW-620 [30]): 3.03%
- GI50 [2]: 5.8 µM
- GI50 (SK-OV-3): 12.7 µM
- Activity (HCT-116 [31]): 20.39%
- Activity (SW-620 [32]): 22.33%
- Activity (HCT-116 [33]): 36.83%
- Activity (SW-620 [34]): 89 mm3

Structure (SMILES): O=C(/C=C/c1ccccc1OC(=O)c1ccccc1)NO
- GI50 (A549): 44.9 µM
- GI50 (NCI-H23): 17.5 µM
- GI50 (HCT-116 [1]): 11.2 µM
- GI50 [2]: 20.2 µM
- GI50 (SK-OV-3): 35.3 µM

Structure (SMILES): CN1CCN(C(=O)/C=C/c2ccccc2OC(=O)c2ccccc2)CC1
- GI50 (A549): > 100 µM
- GI50 (NCI-H23): > 100 µM
- GI50 (HCT-116 [1]): > 100 µM
- GI50 [2]: > 100 µM
- GI50 (SK-OV-3): > 100 µM

Structure (SMILES): CN1CCN(C(=O)ONC(=O)/C=C/c2ccccc2OC(=O)c2ccccc2)CC1
- GI50 (A549): > 100 µM
- GI50 (NCI-H23): 45.2 µM
- GI50 (HCT-116 [1]): 40.4 µM
- GI50 [2]: 89.3 µM
- GI50 (SK-OV-3): > 100 µM

Structure (SMILES): O=C(/C=C/c1ccccc1OC(=O)c1ccccc1)NOC(=O)c1ccccc1
- GI50 (A549): 8.8 µM
- GI50 (NCI-H23): 18.2 µM
- GI50 (HCT-116 [1]): 13.6 µM
- GI50 [2]: 3.2 µM
- GI50 (SK-OV-3): 12.9 µM

Structure (SMILES): C[C@H]1O[C@@H](n2cc(F)c(=O)[nH]c2=O)[C@H](O)[C@@H]1O [DOXIFLURIDINE]
- Activity (SW-620 [5]): 41.4 mm3
- Activity (SW-620 [16]): 3.8 mm3
- Activity (SW-620 [22]): 77.9 mm3
- Activity (SW-620 [26]): 15 mm3
- Activity (SW-620 [34]): 120.7 mm3
